For one assay, the system named is HT-29. The assay can be described thus: Cytotoxicity against human HT-29 cells. It counts as functional. The following applies: read-out: ED50 (the source's name). The procedure, abridged:
(§1)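 Cytotoxicity assay run as previously described, with test compounds at three concentrations (50, 5 and 0.5 µg/mL). HT29 cells are human colon adenocarcinoma. P-388 cells are mouse lymphocytic leukemia, supplied by J. M. Pezzuto.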

For another assay, the system named is P388. The experiment in a line: Cytotoxicity against mouse P388 cells. It counts as functional. Conditions: read-out: ED50 (the source's name). The gist of the method: as §1

Structures are written as SMILES. ≈ marks a conversion by molar mass, not a printed value. Bounds are passed on as bounds.

On to `CC(=O)O[C@@H]1C(=O)CCC2=CC(=O)C[C@H](C)[C@@]2(C)/C=C\1C` (single isomer, unassigned) [LAEVINONE A], for which the EC50 in the assay on HT-29 and in the assay on P388 was more than 5 µg/mL throughout.
In the case of `CC(=O)[C@H]1[C@H](O)CC[C@]23O[C@H]2[C@H](O)C[C@H](C)[C@@]13C` [LAEVINOL G], the EC50 with HT-29 and in the assay on P388 was more than 5 µg/mL in each case.
In the case of `CC(=O)[C@@H]1C(=O)CC[C@]23O[C@H]2[C@H](O)C[C@H](C)[C@@]13C`, the EC50 with HT-29 and with P388 was more than 5 µg/mL in each case.
On to `CC(=O)[C@H]1[C@@H](OC=O)CCC2=C[C@@H](O)C[C@H](C)[C@]21C` [LAEVINOL A], for which the EC50 in the assay on HT-29 and in the assay with P388 was more than 5 µg/mL throughout.
For `CC(=O)[C@H]1C(=O)CCC2=C[C@@H](O)C[C@H](C)[C@]21C` [LAEVINOL E], the EC50 with HT-29 and in the assay with P388 was more than 5 µg/mL in each case.
Consider `C[C@H]1CCC=C2CCC(C(C)(O)CO)=C[C@@]21C` (some centres not stated), for which the figures for the EC50 with HT-29 and with P388 were 0.33 µg/mL (≈ 1.4 µM) and 0.21 µg/mL (≈ 0.888 µM), respectively.
On the same counts, the results for `CC(=O)[C@H]1[C@H](O)CC[C@]23O[C@H]2CC[C@H](C)[C@@]13C` [LAEVINOL H] are more than 5 µg/mL and more than 5 µg/mL.
On the same counts, the results for `CC(=O)[C@H]1[C@@H](O)CCC2=C[C@H](O)C[C@H](C)[C@]21C` [LAEVINOL D] are more than 5 µg/mL and more than 5 µg/mL.
Take `CC(=O)[C@H]1[C@H](O)CCC2=C[C@@H](O)C[C@H](C)[C@]21C` [LAEVINOL C]: the EC50 in the assay with HT-29 and in the assay with P388 was more than 5 µg/mL throughout.
Turning to `CC(=O)[C@H]1[C@H](O)CC[C@]23O[C@H]2[C@@H](O)C[C@H](C)[C@@]13C` [LAEVINOL F], the EC50 in the assay with HT-29 and with P388 was more than 5 µg/mL each time.
Consider `CC(=O)[C@H]1[C@@H](O)CCC2=C[C@@H](O)C[C@H](C)[C@]21C` [LAEVINOL B], for which the EC50 with HT-29 and in the assay on P388 was more than 5 µg/mL each time.

(Values after ChEMBL document CHEMBL1151279, “Sesquiterpenoids and norsesquiterpenoids from the Formosan soft coral Lemnalia laevis” (2005).)
